# Published values gathered from unrelated publications.
# Protocols differ between the studies behind these lines.
SMILES,system,conditions,clearance [mL/min/kg]
CC(C)c1cnn2c(NCc3ccccc3)cc(NC[C@H]3CCNC[C@@H]3O)nc12,"male CD-1 mouse, plasma","intravenous, 10 mg/kg",78
CC(C)(Oc1cccc(N2CCC[C@@H](C(=O)N(Cc3ccc(-c4cn[nH]c4)cc3)C3CC3)C2)c1)C(=O)N1CCNCC1.Cl,"male C57BL/6 mouse, plasma","intravenous, 1 mg/kg",44.2
Cc1noc(C)c1-c1ccc2nc(-c3cnn(CC(C)(C)O)c3)nc(N3CCNC[C@@H]3c3ccccc3)c2c1,"CD-1 mouse, plasma","intravenous, 2 mg/kg",272
O=C(CS(=O)(=O)O)Nc1ccc(N2CCOCC2)c(Br)c1,"CD-1 mouse, blood","intravenous, 2 mg/kg",62
CNCCN(C)c1cc(C#N)cc(CCc2cc(C)cc(N)n2)c1,"male BALB/c mouse, brain","intravenous, 2 mg/kg",21
CCNc1nc2c(c(N3CC(=O)Nc4cc(OC)ccc43)n1)CCC2,"female C57BL/6 mouse, plasma","intravenous, 4 mg/kg, single dose",108
OC[C@H]1O[C@@H](c2ccc(Cl)c(Cc3ccc(O[C@H]4CCOC4)cc3)c2)[C@H](O)[C@@H](O)[C@@H]1O,"CD-1 mouse, plasma","intravenous, 5 mg/kg",51.6
CC[C@H](C)[C@@H]1NC(=O)[C@@](C)(NC(=O)[C@H](CCCNC(=N)N)NC(=O)[C@H](CC(C)C)NC(=O)[C@@H](NC(=O)[C@H](CCC(N)=O)NC(=O)[C@H](CC(C)C)NC(C)=O)[C@@H](C)O)CCCC=CCCC[C@@](C)(C(=O)N[C@@H](CC(C)C)C(=O)N[C@@H](Cc2ccc3ccccc3c2)C(N)=O)NC(=O)[C@H](CCCNC(=N)N)NC(=O)[C@H](CCC(N)=O)NC1=O,"male BALB/c mouse, plasma","intravenous, 15 mg/kg",0.96
COc1cc(OC)c2nccc(N3CCc4c(cc(Cn5ccnc5)cc4-c4cn(C)nc4C(F)(F)F)C3=O)c2c1,"male CD-1 mouse, plasma","intravenous, 3 mg/kg",63
O=C1C2N=CN3C(NCc4c(F)ccc5c4CCO5)=NC=C(c4cnc(C(F)(F)F)cc4CN1CC(F)F)C23 (stereo not drawn),"male CD-1 mouse, plasma","intravenous, 2 mg/kg",0.59
CC(C)(C)c1ccc(O)c(CN(Cc2cc(C(C)(C)C)ccc2O)C2CCC(NC(N)=O)CC2)c1 (stereo not drawn),"male C57BL/6 mouse, plasma","oral, 10 mg/kg, single dose",32.3
CN(C)C/C=C/C(=O)Nc1ccc(O[C@@H]2CCC[C@@H](Nc3ncc(Cl)c(-c4c[nH]c5ccccc45)n3)C2)cc1,"male Swiss mouse, plasma","intravenous, 3 mg/kg",24.9
Cc1c(Br)cc(NC(=O)NS(=O)(=O)O)cc1Br,"CD-1 mouse, blood","intravenous, 2 mg/kg",5.65
CCc1cc(C(=O)NC)c2nccc(N3CCc4c(cc(Cn5ccnc5)cc4-c4cn(C)nc4C(F)(F)F)C3=O)c2c1,"male CD-1 mouse, plasma","intravenous, 3 mg/kg",12
Cc1noc(C)c1-c1ccc2nc(N3CCN(CCN(C)C)CC3)nc(N3CCOC[C@@H]3c3ccccc3)c2c1,"CD-1 mouse, plasma","intravenous, 2 mg/kg",62.3
COc1nc(-c2cc(C)c(N[C@@H](C)c3ccc(F)cc3)nn2)ccc1-n1cnc(C)c1,"male CD-1 mouse, plasma","intravenous, 1 mg/kg, single dose",3.9
CCc1cc(OC)c2nccc(N3CCc4c(cc(Cn5ccnc5)cc4-c4cn(C)nc4C(F)(F)F)C3=O)c2c1,"male CD-1 mouse, plasma","intravenous, 3 mg/kg",16
C=C(C[C@H](N)C(=O)O)C(=O)NCc1ccc(F)cc1,"male CD-1 mouse, plasma","intravenous, 2.5 mg/kg",29.4
